Measurements as given in ChEMBL document CHEMBL2150931, “Design, synthesis, and biological activity of a novel series of human sirtuin-2-selective inhibitors” (J Med Chem, 2012).
Active and inactive are the calls of the source. The rule behind the calls is not given here.

How the values were obtained:
[1] = molecular target: T1, NAD-dependent protein deacetylase sirtuin-3, mitochondrial (Homo sapiens, UniProt Q9NTG7); assay: Inhibition of human recombinant SIRT3 using Fluor de Lys-SIRT as substrate incubated for 60 mins prior to substrate addition measured after 60 mins by fluorimetric analysis
T1 sequence (Q9NTG7 whole entry): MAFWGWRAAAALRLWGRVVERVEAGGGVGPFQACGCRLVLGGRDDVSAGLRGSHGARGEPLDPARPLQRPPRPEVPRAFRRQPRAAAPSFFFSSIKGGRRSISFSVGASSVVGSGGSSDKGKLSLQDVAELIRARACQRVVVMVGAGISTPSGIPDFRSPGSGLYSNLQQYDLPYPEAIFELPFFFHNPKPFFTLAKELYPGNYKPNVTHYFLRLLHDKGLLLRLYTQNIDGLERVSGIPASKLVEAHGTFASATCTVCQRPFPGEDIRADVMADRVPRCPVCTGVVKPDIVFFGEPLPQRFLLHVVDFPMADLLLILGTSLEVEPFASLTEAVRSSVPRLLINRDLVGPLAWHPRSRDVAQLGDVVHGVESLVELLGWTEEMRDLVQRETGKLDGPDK

[2] = molecular target: T2, NAD-dependent protein deacetylase sirtuin-2 (Homo sapiens) (UniProt Q8IXJ6); assay: Binding affinity to recombinant SIRT2 by surface plasmon resonance assay
T2 sequence (whole entry): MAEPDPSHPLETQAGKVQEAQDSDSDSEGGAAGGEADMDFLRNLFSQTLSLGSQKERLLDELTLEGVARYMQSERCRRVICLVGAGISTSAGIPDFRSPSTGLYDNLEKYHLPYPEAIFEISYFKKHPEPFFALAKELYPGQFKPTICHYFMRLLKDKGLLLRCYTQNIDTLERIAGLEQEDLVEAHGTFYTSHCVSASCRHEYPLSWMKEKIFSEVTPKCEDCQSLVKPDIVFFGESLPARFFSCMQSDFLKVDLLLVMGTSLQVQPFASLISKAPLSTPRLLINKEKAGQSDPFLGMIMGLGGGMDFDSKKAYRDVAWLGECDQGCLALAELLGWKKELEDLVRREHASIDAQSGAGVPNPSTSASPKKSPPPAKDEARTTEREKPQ

[3] = molecular target: T2, NAD-dependent protein deacetylase sirtuin-2 (Homo sapiens); assay: Inhibition of SIRT2 in human HCT116 cells assessed as increase in acetylated alpha-tubulin after 8 hrs by Western blot analysis; format: cell-based; settings: HCT-116
Procedure, shortened: (§1)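 HCT116 cells grown in McCoy's 5A with 10% FBS. 5×10⁵ cells exposed 8 h to compound at 1 or 10 μM, alongside 20 μM etoposide. SDS lysates equalized by Bradford assay and run on 15% SDS-PAGE, then blotted onto nitrocellulose. Blots probed overnight at 4 °C for acetyl-p53, p53, acetyl-α-tubulin and α-tubulin, and detected by ECL. Signal given as acetylated/total protein ratio.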

[4] = molecular target: T3, NAD-dependent protein deacetylase sirtuin-1 (Homo sapiens) (UniProt Q96EB6); assay: Inhibition of SIRT1 in human HCT116 cells assessed as increase in acetylated p53 at 1 to 10 uM after 8 hrs by Western blot analysis; format: cell-based; settings: HCT-116; procedure, shortened: as §1
T3 sequence (whole entry): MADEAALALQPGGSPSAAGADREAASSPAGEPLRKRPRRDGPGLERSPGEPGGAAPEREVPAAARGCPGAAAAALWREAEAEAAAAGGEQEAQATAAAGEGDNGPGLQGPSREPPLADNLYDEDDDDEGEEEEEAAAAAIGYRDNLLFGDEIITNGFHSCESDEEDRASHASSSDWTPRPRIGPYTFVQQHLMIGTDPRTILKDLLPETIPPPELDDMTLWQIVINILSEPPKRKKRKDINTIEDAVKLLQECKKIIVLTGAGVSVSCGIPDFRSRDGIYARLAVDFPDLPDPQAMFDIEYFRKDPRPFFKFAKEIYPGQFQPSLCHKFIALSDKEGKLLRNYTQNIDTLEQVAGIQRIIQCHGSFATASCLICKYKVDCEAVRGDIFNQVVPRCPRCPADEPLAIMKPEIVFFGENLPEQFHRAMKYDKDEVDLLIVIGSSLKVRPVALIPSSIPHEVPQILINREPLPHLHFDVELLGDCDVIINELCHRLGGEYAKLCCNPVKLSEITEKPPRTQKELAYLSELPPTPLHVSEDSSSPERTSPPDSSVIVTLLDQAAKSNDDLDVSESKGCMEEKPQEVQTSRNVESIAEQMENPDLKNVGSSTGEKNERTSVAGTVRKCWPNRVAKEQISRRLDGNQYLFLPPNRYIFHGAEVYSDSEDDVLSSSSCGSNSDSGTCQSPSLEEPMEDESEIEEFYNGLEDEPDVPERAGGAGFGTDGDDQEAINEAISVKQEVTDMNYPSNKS

Histone deacetylase 1 = Histone deacetylase 1 (Homo sapiens, UniProt Q13547); assay: Inhibition of HDAC1
Chain of Histone deacetylase 1 (Q13547 whole entry): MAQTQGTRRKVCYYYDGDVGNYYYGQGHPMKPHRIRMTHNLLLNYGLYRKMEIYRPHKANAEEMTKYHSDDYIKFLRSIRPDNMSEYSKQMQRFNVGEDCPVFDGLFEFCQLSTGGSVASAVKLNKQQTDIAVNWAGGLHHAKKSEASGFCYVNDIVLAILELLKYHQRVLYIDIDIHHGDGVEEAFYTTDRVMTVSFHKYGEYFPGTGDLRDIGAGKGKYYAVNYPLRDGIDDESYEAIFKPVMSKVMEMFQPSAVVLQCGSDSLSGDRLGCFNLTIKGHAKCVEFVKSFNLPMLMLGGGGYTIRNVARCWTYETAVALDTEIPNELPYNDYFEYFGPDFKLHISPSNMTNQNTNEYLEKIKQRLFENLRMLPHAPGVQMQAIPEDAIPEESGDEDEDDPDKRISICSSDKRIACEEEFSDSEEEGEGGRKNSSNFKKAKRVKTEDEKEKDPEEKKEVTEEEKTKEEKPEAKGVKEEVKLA

Histone deacetylase 4 = Histone deacetylase 4 (Homo sapiens, UniProt P56524); assay: Inhibition of HDAC4
Chain of Histone deacetylase 4 (P56524 whole entry): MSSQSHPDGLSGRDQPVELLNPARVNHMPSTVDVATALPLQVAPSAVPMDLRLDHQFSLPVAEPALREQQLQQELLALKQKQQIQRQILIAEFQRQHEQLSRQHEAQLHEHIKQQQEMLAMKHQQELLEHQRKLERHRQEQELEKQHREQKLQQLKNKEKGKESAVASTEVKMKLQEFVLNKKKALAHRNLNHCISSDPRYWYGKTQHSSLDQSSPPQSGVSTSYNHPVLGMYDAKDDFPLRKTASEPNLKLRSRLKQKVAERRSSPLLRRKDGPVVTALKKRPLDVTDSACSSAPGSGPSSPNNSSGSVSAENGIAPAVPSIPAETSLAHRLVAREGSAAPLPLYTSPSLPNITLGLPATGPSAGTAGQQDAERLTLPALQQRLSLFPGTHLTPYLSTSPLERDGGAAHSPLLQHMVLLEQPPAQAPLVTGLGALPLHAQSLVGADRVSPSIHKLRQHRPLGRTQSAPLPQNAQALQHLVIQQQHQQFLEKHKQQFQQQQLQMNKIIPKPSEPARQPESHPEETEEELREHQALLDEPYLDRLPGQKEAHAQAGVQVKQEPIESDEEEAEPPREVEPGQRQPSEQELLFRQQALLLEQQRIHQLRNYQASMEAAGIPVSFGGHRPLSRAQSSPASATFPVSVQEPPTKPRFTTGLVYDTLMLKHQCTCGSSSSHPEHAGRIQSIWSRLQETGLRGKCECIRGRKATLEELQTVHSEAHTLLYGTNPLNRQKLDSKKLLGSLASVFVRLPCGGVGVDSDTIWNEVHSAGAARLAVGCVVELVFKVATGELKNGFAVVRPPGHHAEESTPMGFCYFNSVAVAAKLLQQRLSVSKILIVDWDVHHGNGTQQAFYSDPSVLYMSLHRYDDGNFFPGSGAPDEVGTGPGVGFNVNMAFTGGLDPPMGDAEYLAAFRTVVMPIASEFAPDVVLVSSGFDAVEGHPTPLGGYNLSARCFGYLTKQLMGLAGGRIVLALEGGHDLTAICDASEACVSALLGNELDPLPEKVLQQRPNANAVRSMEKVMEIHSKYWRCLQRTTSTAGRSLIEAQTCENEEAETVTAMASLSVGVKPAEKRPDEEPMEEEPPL

Histone deacetylase 11 = molecular target: T4, Histone deacetylase 11 (Homo sapiens, UniProt Q96DB2); assay: Inhibition of HDAC11
T4 sequence (Q96DB2 whole entry): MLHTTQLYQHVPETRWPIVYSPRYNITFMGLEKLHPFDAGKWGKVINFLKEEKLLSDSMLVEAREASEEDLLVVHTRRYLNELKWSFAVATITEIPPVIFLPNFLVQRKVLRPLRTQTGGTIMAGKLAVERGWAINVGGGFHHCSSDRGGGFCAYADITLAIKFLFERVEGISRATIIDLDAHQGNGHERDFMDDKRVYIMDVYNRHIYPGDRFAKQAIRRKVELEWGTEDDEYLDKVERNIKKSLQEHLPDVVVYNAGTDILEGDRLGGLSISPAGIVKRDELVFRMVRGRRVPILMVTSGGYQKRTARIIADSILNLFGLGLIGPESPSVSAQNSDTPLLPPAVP

Cytochrome P450 2D6 = Cytochrome P450 2D6 (Homo sapiens, UniProt P10635); assay: Inhibition of CYP2D6; format: ADME
Chain of Cytochrome P450 2D6 (P10635 whole entry): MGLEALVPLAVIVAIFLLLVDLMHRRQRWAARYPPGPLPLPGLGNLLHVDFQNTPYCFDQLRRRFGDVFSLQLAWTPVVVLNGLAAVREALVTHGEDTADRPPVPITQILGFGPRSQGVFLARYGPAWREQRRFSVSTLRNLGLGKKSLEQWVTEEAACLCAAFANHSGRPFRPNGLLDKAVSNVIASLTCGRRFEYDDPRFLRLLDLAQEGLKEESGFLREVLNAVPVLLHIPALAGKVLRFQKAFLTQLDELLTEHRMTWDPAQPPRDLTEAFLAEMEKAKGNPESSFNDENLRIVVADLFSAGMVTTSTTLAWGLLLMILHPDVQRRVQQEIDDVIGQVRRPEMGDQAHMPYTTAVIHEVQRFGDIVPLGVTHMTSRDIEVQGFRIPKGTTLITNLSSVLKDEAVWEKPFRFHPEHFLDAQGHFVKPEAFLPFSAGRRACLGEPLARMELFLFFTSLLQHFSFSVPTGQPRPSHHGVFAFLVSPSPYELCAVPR

[5] = Metabolic stability in human liver microsomes assessed as compound remaining at 0.5 mg after 15 mins; format: ADME, Microsome; settings: read-out: Stability

For NC(=O)c1ccccc1Nc1cccc(OCCc2ccccc2)c1, which IC50 [1] is on record?
The IC50 was over 300 µM.

And the Activity [2]?
The Activity was “Dose-dependent effect”.

What about the inhibition [3] of the same compound?
The inhibition was “Dose-dependent effect”.

What about the inhibition [4] of the same compound?
Its inhibition is “inactive”.

And the IC50 (Histone deacetylase 1)?
Its IC50 is over 30 µM.

And the IC50 (Histone deacetylase 4)?
Its IC50 is over 30 µM.

And the IC50 (Histone deacetylase 11)?
The IC50 was over 30 µM.

What about the IC50 (Cytochrome P450 2D6) of the same compound?
The IC50 was over 10 µM.

What about the remaining at 0.25 h [5] of the same compound?
The remaining at 0.25 h was 64%.
